ChEMBL document CHEMBL1137696, “Preparation and in vitro evaluation of benzylsulfanyl benzoxazole derivatives as potential antituberculosis agents” (2009)
Converted amounts (≈) assume the structure as drawn.

Experiments:
Type in all cases: functional
[1] = system: Mycobacterium tuberculosis; experiment: Antimycobacterial activity against Mycobacterium tuberculosis CNCTC My 331/88 after 14 days by micromethod; conditions: CNCTC My 331/88, 336 h
Outline: (§1)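 MIC by micromethod in Šula semisynthetic medium. Compounds added as DMSO solutions at 1000, 500, 250, 125, 62, 32, 16, 8, 4 and 2 µmol/L. Incubated at 37 °C and read at 14 and 21 days. MIC taken as the lowest concentration that inhibited mycobacterial growth, expressed in µmol/L. INH run as standard. Strains from CNCTC.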

[2] = system: Mycobacterium tuberculosis; experiment: Antimycobacterial activity against Mycobacterium tuberculosis CNCTC My 331/88 after 21 days by micromethod; conditions: CNCTC My 331/88, 504 h; outline: as §1
Mycobacterium kansasii [3] = experiment: Antimycobacterial activity against Mycobacterium kansasii CNCTC My 235/80 after 7 days by micromethod; conditions: CNCTC My 235/80, 168 h
Outline: (§2)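 Micromethod MIC in Šula semisynthetic medium, with compounds added as DMSO solutions at 1000, 500, 250, 125, 62, 32, 16, 8, 4 and 2 µmol/L. Cultures were incubated at 37 °C, and M. kansasii was read at 7, 14 and 21 days. MIC is the lowest concentration at which mycobacterial growth was inhibited. INH served as standard. Strain 6509/96 was a clinical isolate.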

Mycobacterium kansasii [4] = experiment: Antimycobacterial activity against Mycobacterium kansasii CNCTC My 235/80 after 14 days by micromethod; conditions: CNCTC My 235/80, 336 h; outline: as §2
Mycobacterium kansasii [5] = experiment: Antimycobacterial activity against Mycobacterium kansasii CNCTC My 235/80 after 21 days by micromethod; conditions: CNCTC My 235/80, 504 h; outline: as §2
Mycobacterium kansasii [6] = experiment: Antimycobacterial activity against Mycobacterium kansasii 6509/96 after 7 days by micromethod; conditions: 6509/96, 168 h; outline: as §2
Mycobacterium kansasii [7] = experiment: Antimycobacterial activity against Mycobacterium kansasii 6509/96 after 14 days by micromethod; conditions: 6509/96, 336 h; outline: as §2
Mycobacterium kansasii [8] = experiment: Antimycobacterial activity against Mycobacterium kansasii 6509/96 after 21 days by micromethod; conditions: 6509/96, 504 h; outline: as §2
Mycobacterium avium [9] = experiment: Antimycobacterial activity against Mycobacterium avium CNCTC My 330/88 after 14 days by micromethod; conditions: CNCTC My 330/88, 336 h; outline: as §1
Mycobacterium avium [10] = experiment: Antimycobacterial activity against Mycobacterium avium CNCTC My 330/88 after 21 days by micromethod; conditions: CNCTC My 330/88, 504 h; outline: as §1

Fc1ccccc1CSc1nc2ccccc2o1
MIC [1]: 125 µM (≈ 32.4 µg/mL) | MIC [2]: 250 µM (≈ 64.8 µg/mL) | MIC (Mycobacterium kansasii [3]): 32 µM (≈ 8.3 µg/mL) | MIC (Mycobacterium kansasii [4]): 32 µM (≈ 8.3 µg/mL) | MIC (Mycobacterium kansasii [5]): 62 µM (≈ 16.1 µg/mL) | MIC (Mycobacterium kansasii [6]): 32 µM (≈ 8.3 µg/mL) | MIC (Mycobacterium kansasii [7]): 32 µM (≈ 8.3 µg/mL) | MIC (Mycobacterium kansasii [8]): 62 µM (≈ 16.1 µg/mL) | MIC (Mycobacterium avium [9]): 62 µM (≈ 16.1 µg/mL) | MIC (Mycobacterium avium [10]): 62 µM (≈ 16.1 µg/mL)

Fc1ccc(CSc2nc3ccccc3o2)cc1F
MIC [1]: 125 µM (≈ 34.7 µg/mL) | MIC [2]: 125 µM (≈ 34.7 µg/mL) | MIC (Mycobacterium kansasii [3]): 62 µM (≈ 17.2 µg/mL) | MIC (Mycobacterium kansasii [4]): 125 µM (≈ 34.7 µg/mL) | MIC (Mycobacterium kansasii [5]): 125 µM (≈ 34.7 µg/mL) | MIC (Mycobacterium kansasii [6]): 32 µM (≈ 8.87 µg/mL) | MIC (Mycobacterium kansasii [7]): 62 µM (≈ 17.2 µg/mL) | MIC (Mycobacterium kansasii [8]): 125 µM (≈ 34.7 µg/mL) | MIC (Mycobacterium avium [9]): 62 µM (≈ 17.2 µg/mL) | MIC (Mycobacterium avium [10]): 125 µM (≈ 34.7 µg/mL)

Sc1nc2ccccc2o1
MIC [1]: 500 µM (≈ 75.6 µg/mL) | MIC [2]: 500 µM (≈ 75.6 µg/mL) | MIC (Mycobacterium kansasii [3]): 500 µM (≈ 75.6 µg/mL) | MIC (Mycobacterium kansasii [4]): 1000 µM (≈ 151 µg/mL) | MIC (Mycobacterium kansasii [5]): 1000 µM (≈ 151 µg/mL) | MIC (Mycobacterium kansasii [6]): 250 µM (≈ 37.8 µg/mL) | MIC (Mycobacterium kansasii [7]): 500 µM (≈ 75.6 µg/mL) | MIC (Mycobacterium kansasii [8]): 1000 µM (≈ 151 µg/mL) | MIC (Mycobacterium avium [9]): 250 µM (≈ 37.8 µg/mL) | MIC (Mycobacterium avium [10]): 500 µM (≈ 75.6 µg/mL)

N#Cc1ccc(CSc2nc3ccccc3o2)cc1
MIC [1]: > 62 µM | MIC [2]: > 62 µM | MIC (Mycobacterium kansasii [3]): 32 µM (≈ 8.52 µg/mL) | MIC (Mycobacterium kansasii [4]): 32 µM (≈ 8.52 µg/mL) | MIC (Mycobacterium kansasii [5]): > 32 µM | MIC (Mycobacterium kansasii [6]): 16 µM (≈ 4.26 µg/mL) | MIC (Mycobacterium kansasii [7]): 32 µM (≈ 8.52 µg/mL) | MIC (Mycobacterium kansasii [8]): > 32 µM | MIC (Mycobacterium avium [9]): 62 µM (≈ 16.5 µg/mL) | MIC (Mycobacterium avium [10]): 62 µM (≈ 16.5 µg/mL)

Cc1cccc(CSc2nc3ccccc3o2)c1
MIC [1]: 250 µM (≈ 63.8 µg/mL) | MIC [2]: 500 µM (≈ 128 µg/mL) | MIC (Mycobacterium kansasii [3]): 125 µM (≈ 31.9 µg/mL) | MIC (Mycobacterium kansasii [4]): 125 µM (≈ 31.9 µg/mL) | MIC (Mycobacterium kansasii [5]): 500 µM (≈ 128 µg/mL) | MIC (Mycobacterium kansasii [6]): 125 µM (≈ 31.9 µg/mL) | MIC (Mycobacterium kansasii [7]): 125 µM (≈ 31.9 µg/mL) | MIC (Mycobacterium kansasii [8]): 250 µM (≈ 63.8 µg/mL) | MIC (Mycobacterium avium [9]): 62 µM (≈ 15.8 µg/mL) | MIC (Mycobacterium avium [10]): 125 µM (≈ 31.9 µg/mL)

Brc1ccc(CSc2nc3ccccc3o2)cc1
MIC [1]: > 62 µM | MIC [2]: > 125 µM | MIC (Mycobacterium kansasii [3]): 32 µM (≈ 10.2 µg/mL) | MIC (Mycobacterium kansasii [4]): 62 µM (≈ 19.9 µg/mL) | MIC (Mycobacterium kansasii [5]): > 62 µM | MIC (Mycobacterium kansasii [6]): 32 µM (≈ 10.2 µg/mL) | MIC (Mycobacterium kansasii [7]): 62 µM (≈ 19.9 µg/mL) | MIC (Mycobacterium kansasii [8]): 125 µM (≈ 40 µg/mL) | MIC (Mycobacterium avium [9]): 32 µM (≈ 10.2 µg/mL) | MIC (Mycobacterium avium [10]): 62 µM (≈ 19.9 µg/mL)

Brc1cccc(CSc2nc3ccccc3o2)c1
MIC [1]: 125 µM (≈ 40 µg/mL) | MIC [2]: 250 µM (≈ 80.1 µg/mL) | MIC (Mycobacterium kansasii [3]): 32 µM (≈ 10.2 µg/mL) | MIC (Mycobacterium kansasii [4]): 32 µM (≈ 10.2 µg/mL) | MIC (Mycobacterium kansasii [5]): 62 µM (≈ 19.9 µg/mL) | MIC (Mycobacterium kansasii [6]): 32 µM (≈ 10.2 µg/mL) | MIC (Mycobacterium kansasii [7]): 32 µM (≈ 10.2 µg/mL) | MIC (Mycobacterium kansasii [8]): 62 µM (≈ 19.9 µg/mL) | MIC (Mycobacterium avium [9]): 32 µM (≈ 10.2 µg/mL) | MIC (Mycobacterium avium [10]): 32 µM (≈ 10.2 µg/mL)
